Data: ChEMBL document CHEMBL5058577, “EUbOPEN Chemogenomics Library 2 (Multiplex)” (2022)

System: U2OS
Test: Multiplex assay against U2OS
Format: toxicity, cell-based
Details: human
In short: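 Live cells carried four stains from seeding: Hoechst33342, BioTracker Green Microtubule Cytoskeleton Dye, MitoTracker Red and Annexin V Alexa Fluor 680. They were imaged on a CQ1 microscope at 37°C and 5% CO2 after compound addition. Using CellPathfinder machine-learning gating, cells were split into Hoechst high-intensity objects or normal cells, normal cells into healthy, pyknosed or fragmented nuclei, and pyknosed cells into mitotic or apoptotic; tubulin, mitochondrial-mass and membrane-permeability phenotypes are per cents of healthy-nucleus cells.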

[1] = 12 h, 1 µM, compound concentration 1 uM, replicate 1
[2] = 12 h, 1 µM, compound concentration 1 uM, replicate 2
[3] = 12 h, 10 µM, compound concentration 10 uM, replicate 1
[4] = 12 h, 10 µM, compound concentration 10 uM, replicate 2
[5] = 24 h, 1 µM, compound concentration 1 uM, replicate 1
[6] = 24 h, 1 µM, compound concentration 1 uM, replicate 2
[7] = 24 h, 10 µM, compound concentration 10 uM, replicate 1
[8] = 24 h, 10 µM, compound concentration 10 uM, replicate 2
[9] = 48 h, 1 µM, compound concentration 1 uM, replicate 1
[10] = 48 h, 1 µM, compound concentration 1 uM, replicate 2
[11] = 48 h, 10 µM, compound concentration 10 uM, replicate 1
[12] = 48 h, 10 µM, compound concentration 10 uM, replicate 2

SMILES: Cc1cc(NC(=O)NCCN2CCC(O)(Cc3ccccc3)CC2)c2ccccc2n1 [PALOSURAN]
- Population Apoptotic (%) [1]: 80%
- Population Fragmented Nuclei (%) [1]: 27%
- Population Healthy Nuclei (%) [1]: 65%
- Population Hoechst High Intensity Objects (%) [1]: 1%
- Population Membrane Permeable-Phenotype (%) [1]: 4%
- Population Mitochondria Different-Phenotype (%) [1]: 2%
- Population Mitotic Cells (%) [1]: 20%
- Population Normal (%) [1]: 98%
- Population Pyknosed Nuclei (%) [1]: 6%
- Population Tubulin-Different-Phenotype (%) [1]: 1%
- Total Cell Count [1]: 220
- Population Apoptotic (%) [2]: 71%
- Population Fragmented Nuclei (%) [2]: 19%
- Population Healthy Nuclei (%) [2]: 71%
- Population Hoechst High Intensity Objects (%) [2]: 0%
- Population Membrane Permeable-Phenotype (%) [2]: 2%
- Population Mitochondria Different-Phenotype (%) [2]: 0%
- Population Mitotic Cells (%) [2]: 28%
- Population Normal (%) [2]: 100%
- Population Pyknosed Nuclei (%) [2]: 9%
- Total Cell Count [2]: 145
- Population Apoptotic (%) [3]: 72%
- Population Fragmented Nuclei (%) [3]: 30%
- Population Healthy Nuclei (%) [3]: 59%
- Population Hoechst High Intensity Objects (%) [3]: 3%
- Population Membrane Permeable-Phenotype (%) [3]: 6%
- Population Mitochondria Different-Phenotype (%) [3]: 1%
- Population Mitotic Cells (%) [3]: 28%
- Population Normal (%) [3]: 96%
- Population Pyknosed Nuclei (%) [3]: 9%
- Population Tubulin-Different-Phenotype (%) [3]: 1%
- Total Cell Count [3]: 266
- Population Apoptotic (%) [4]: 66%
- Population Fragmented Nuclei (%) [4]: 17%
- Population Healthy Nuclei (%) [4]: 70%
- Population Membrane Permeable-Phenotype (%) [4]: 12%
- Population Mitochondria Different-Phenotype (%) [4]: 2%
- Population Mitotic Cells (%) [4]: 33%
- Population Pyknosed Nuclei (%) [4]: 11%
- Population Tubulin-Different-Phenotype (%) [4]: 8%
- Total Cell Count [4]: 107
- Population Apoptotic (%) [5]: 94%
- Population Fragmented Nuclei (%) [5]: 26%
- Population Healthy Nuclei (%) [5]: 66%
- Population Hoechst High Intensity Objects (%) [5]: 1%
- Population Membrane Permeable-Phenotype (%) [5]: 3%
- Population Mitochondria Different-Phenotype (%) [5]: 3%
- Population Mitotic Cells (%) [5]: 5%
- Population Normal (%) [5]: 98%
- Population Pyknosed Nuclei (%) [5]: 6%
- Population Tubulin-Different-Phenotype (%) [5]: 2%
- Total Cell Count [5]: 276
- Population Apoptotic (%) [6]: 66%
- Population Fragmented Nuclei (%) [6]: 17%
- Population Healthy Nuclei (%) [6]: 74%
- Population Membrane Permeable-Phenotype (%) [6]: 7%
- Population Mitochondria Different-Phenotype (%) [6]: 7%
- Population Mitotic Cells (%) [6]: 33%
- Population Pyknosed Nuclei (%) [6]: 8%
- Population Tubulin-Different-Phenotype (%) [6]: 3%
- Total Cell Count [6]: 173
- Population Apoptotic (%) [7]: 92%
- Population Fragmented Nuclei (%) [7]: 26%
- Population Healthy Nuclei (%) [7]: 65%
- Population Hoechst High Intensity Objects (%) [7]: 3%
- Population Membrane Permeable-Phenotype (%) [7]: 4%
- Population Mitochondria Different-Phenotype (%) [7]: 0%
- Population Mitotic Cells (%) [7]: 8%
- Population Normal (%) [7]: 96%
- Population Pyknosed Nuclei (%) [7]: 8%
- Population Tubulin-Different-Phenotype (%) [7]: 2%
- Total Cell Count [7]: 297
- Population Apoptotic (%) [8]: 75%
- Population Fragmented Nuclei (%) [8]: 19%
- Population Healthy Nuclei (%) [8]: 74%
- Population Membrane Permeable-Phenotype (%) [8]: 11%
- Population Mitochondria Different-Phenotype (%) [8]: 1%
- Population Mitotic Cells (%) [8]: 25%
- Population Pyknosed Nuclei (%) [8]: 6%
- Population Tubulin-Different-Phenotype (%) [8]: 5%
- Total Cell Count [8]: 129
- Population Apoptotic (%) [9]: 96%
- Population Fragmented Nuclei (%) [9]: 25%
- Population Healthy Nuclei (%) [9]: 68%
- Population Hoechst High Intensity Objects (%) [9]: 1%
- Population Membrane Permeable-Phenotype (%) [9]: 5%
- Population Mitochondria Different-Phenotype (%) [9]: 3%
- Population Mitotic Cells (%) [9]: 3%
- Population Normal (%) [9]: 98%
- Population Pyknosed Nuclei (%) [9]: 6%
- Population Tubulin-Different-Phenotype (%) [9]: 3%
- Total Cell Count [9]: 411
- Population Apoptotic (%) [10]: 84%
- Population Fragmented Nuclei (%) [10]: 15%
- Population Healthy Nuclei (%) [10]: 73%
- Population Hoechst High Intensity Objects (%) [10]: 3%
- Population Membrane Permeable-Phenotype (%) [10]: 7%
- Population Mitochondria Different-Phenotype (%) [10]: 5%
- Population Mitotic Cells (%) [10]: 16%
- Population Normal (%) [10]: 97%
- Population Pyknosed Nuclei (%) [10]: 11%
- Population Tubulin-Different-Phenotype (%) [10]: 4%
- Total Cell Count [10]: 233
- Population Apoptotic (%) [11]: 97%
- Population Fragmented Nuclei (%) [11]: 20%
- Population Healthy Nuclei (%) [11]: 70%
- Population Hoechst High Intensity Objects (%) [11]: 1%
- Population Membrane Permeable-Phenotype (%) [11]: 5%
- Population Mitochondria Different-Phenotype (%) [11]: 2%
- Population Mitotic Cells (%) [11]: 2%
- Population Normal (%) [11]: 98%
- Population Pyknosed Nuclei (%) [11]: 9%
- Population Tubulin-Different-Phenotype (%) [11]: 2%
- Total Cell Count [11]: 421
- Population Apoptotic (%) [12]: 89%
- Population Fragmented Nuclei (%) [12]: 16%
- Population Healthy Nuclei (%) [12]: 72%
- Population Membrane Permeable-Phenotype (%) [12]: 7%
- Population Mitochondria Different-Phenotype (%) [12]: 4%
- Population Mitotic Cells (%) [12]: 10%
- Population Pyknosed Nuclei (%) [12]: 10%
- Population Tubulin-Different-Phenotype (%) [12]: 1%
- Total Cell Count [12]: 180

SMILES: Cc1cc(-c2ccc3c(c2)CC[C@H]3N2CC3(CCN(C(=O)Cc4cn5cc(C)sc5n4)CC3)C2)ncn1 [PF-5190457]
- Population Apoptotic (%) [1]: 82%
- Population Fragmented Nuclei (%) [1]: 24%
- Population Healthy Nuclei (%) [1]: 65%
- Population Hoechst High Intensity Objects (%) [1]: 1%
- Population Membrane Permeable-Phenotype (%) [1]: 7%
- Population Mitochondria Different-Phenotype (%) [1]: 3%
- Population Mitotic Cells (%) [1]: 17%
- Population Normal (%) [1]: 98%
- Population Pyknosed Nuclei (%) [1]: 9%
- Population Tubulin-Different-Phenotype (%) [1]: 4%
- Total Cell Count [1]: 239
- Population Apoptotic (%) [2]: 63%
- Population Fragmented Nuclei (%) [2]: 21%
- Population Healthy Nuclei (%) [2]: 66%
- Population Hoechst High Intensity Objects (%) [2]: 0%
- Population Membrane Permeable-Phenotype (%) [2]: 4%
- Population Mitotic Cells (%) [2]: 36%
- Population Normal (%) [2]: 100%
- Population Pyknosed Nuclei (%) [2]: 11%
- Population Tubulin-Different-Phenotype (%) [2]: 3%
- Total Cell Count [2]: 93
- Population Apoptotic (%) [3]: 61%
- Population Fragmented Nuclei (%) [3]: 18%
- Population Healthy Nuclei (%) [3]: 66%
- Population Hoechst High Intensity Objects (%) [3]: 2%
- Population Membrane Permeable-Phenotype (%) [3]: 7%
- Population Mitochondria Different-Phenotype (%) [3]: 5%
- Population Mitotic Cells (%) [3]: 38%
- Population Normal (%) [3]: 97%
- Population Pyknosed Nuclei (%) [3]: 14%
- Population Tubulin-Different-Phenotype (%) [3]: 5%
- Total Cell Count [3]: 238
- Population Apoptotic (%) [4]: 71%
- Population Fragmented Nuclei (%) [4]: 14%
- Population Healthy Nuclei (%) [4]: 74%
- Population Hoechst High Intensity Objects (%) [4]: 1%
- Population Membrane Permeable-Phenotype (%) [4]: 8%
- Population Mitochondria Different-Phenotype (%) [4]: 10%
- Population Mitotic Cells (%) [4]: 28%
- Population Normal (%) [4]: 98%
- Population Pyknosed Nuclei (%) [4]: 11%
- Population Tubulin-Different-Phenotype (%) [4]: 6%
- Total Cell Count [4]: 126
- Population Apoptotic (%) [5]: 69%
- Population Fragmented Nuclei (%) [5]: 25%
- Population Healthy Nuclei (%) [5]: 66%
- Population Hoechst High Intensity Objects (%) [5]: 1%
- Population Membrane Permeable-Phenotype (%) [5]: 8%
- Population Mitochondria Different-Phenotype (%) [5]: 3%
- Population Mitotic Cells (%) [5]: 30%
- Population Normal (%) [5]: 98%
- Population Pyknosed Nuclei (%) [5]: 8%
- Population Tubulin-Different-Phenotype (%) [5]: 5%
- Total Cell Count [5]: 282
- Population Apoptotic (%) [6]: 33%
- Population Fragmented Nuclei (%) [6]: 21%
- Population Healthy Nuclei (%) [6]: 76%
- Population Hoechst High Intensity Objects (%) [6]: 0%
- Population Membrane Permeable-Phenotype (%) [6]: 6%
- Population Mitochondria Different-Phenotype (%) [6]: 1%
- Population Mitotic Cells (%) [6]: 66%
- Population Normal (%) [6]: 99%
- Population Pyknosed Nuclei (%) [6]: 2%
- Population Tubulin-Different-Phenotype (%) [6]: 2%
- Total Cell Count [6]: 126
- Population Apoptotic (%) [7]: 67%
- Population Fragmented Nuclei (%) [7]: 18%
- Population Healthy Nuclei (%) [7]: 72%
- Population Hoechst High Intensity Objects (%) [7]: 2%
- Population Membrane Permeable-Phenotype (%) [7]: 3%
- Population Mitochondria Different-Phenotype (%) [7]: 0%
- Population Mitotic Cells (%) [7]: 32%
- Population Normal (%) [7]: 97%
- Population Pyknosed Nuclei (%) [7]: 9%
- Population Tubulin-Different-Phenotype (%) [7]: 1%
- Total Cell Count [7]: 295
- Population Apoptotic (%) [8]: 84%
- Population Healthy Nuclei (%) [8]: 69%
- Population Hoechst High Intensity Objects (%) [8]: 1%
- Population Membrane Permeable-Phenotype (%) [8]: 11%
- Population Mitochondria Different-Phenotype (%) [8]: 8%
- Population Mitotic Cells (%) [8]: 15%
- Population Normal (%) [8]: 98%
- Population Pyknosed Nuclei (%) [8]: 12%
- Population Tubulin-Different-Phenotype (%) [8]: 4%
- Total Cell Count [8]: 154
- Population Apoptotic (%) [9]: 84%
- Population Fragmented Nuclei (%) [9]: 20%
- Population Healthy Nuclei (%) [9]: 71%
- Population Hoechst High Intensity Objects (%) [9]: 0%
- Population Membrane Permeable-Phenotype (%) [9]: 7%
- Population Mitochondria Different-Phenotype (%) [9]: 4%
- Population Mitotic Cells (%) [9]: 15%
- Population Normal (%) [9]: 99%
- Population Pyknosed Nuclei (%) [9]: 8%
- Population Tubulin-Different-Phenotype (%) [9]: 4%
- Total Cell Count [9]: 402
- Population Apoptotic (%) [10]: 66%
- Population Fragmented Nuclei (%) [10]: 16%
- Population Healthy Nuclei (%) [10]: 78%
- Population Hoechst High Intensity Objects (%) [10]: 2%
- Population Membrane Permeable-Phenotype (%) [10]: 4%
- Population Mitochondria Different-Phenotype (%) [10]: 2%
- Population Mitotic Cells (%) [10]: 33%
- Population Normal (%) [10]: 97%
- Population Pyknosed Nuclei (%) [10]: 5%
- Population Tubulin-Different-Phenotype (%) [10]: 2%
- Total Cell Count [10]: 184
- Population Apoptotic (%) [11]: 74%
- Population Fragmented Nuclei (%) [11]: 16%
- Population Healthy Nuclei (%) [11]: 71%
- Population Hoechst High Intensity Objects (%) [11]: 3%
- Population Membrane Permeable-Phenotype (%) [11]: 5%
- Population Mitochondria Different-Phenotype (%) [11]: 2%
- Population Mitotic Cells (%) [11]: 25%
- Population Normal (%) [11]: 96%
- Population Pyknosed Nuclei (%) [11]: 12%
- Population Tubulin-Different-Phenotype (%) [11]: 3%
- Total Cell Count [11]: 389
- Population Apoptotic (%) [12]: 76%
- Population Fragmented Nuclei (%) [12]: 18%
- Population Membrane Permeable-Phenotype (%) [12]: 11%
- Population Mitochondria Different-Phenotype (%) [12]: 6%
- Population Mitotic Cells (%) [12]: 23%
- Population Pyknosed Nuclei (%) [12]: 10%
- Population Tubulin-Different-Phenotype (%) [12]: 4%
- Total Cell Count [12]: 217
